Test results as given in ChEMBL document CHEMBL1149584, “Synthesis and structure-activity relationships of new antiproliferative and proapoptotic retinoid-related biphenyl-4-yl-acrylic acids” (Bioorg Med Chem, 2007).
Calls of active or inactive are those of the source. The calls are words filed in the database; no cut-off is given here.

Legend:
[1] = system: IGROV-1; assay: Cell cycle arrest in IGROV1 cells assessed as accumulation at subG1 phase by FAC scan flow cytometry; format: functional, cell-based; details: Homo sapiens, TDE = time-dependent effect
How it was run: (§1)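 Cells treated at the IC₈₀ concentration. Cell cycle distribution of propidium iodide-stained cells measured by FACScan flow cytometry at 24, 48 and 72 h of treatment. One experiment representative of three.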

[2] = Antiproliferative activity against human cisplatin-resistant IGROV1/Pt1 cells with p53 mutation after 72 hrs; format: functional, cell-based, IGROV-1
How it was run: (§2)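 Ovarian carcinoma cells in log-phase growth were seeded in duplicate. Drug was added 24 h after seeding and exposure lasted 72 h. Cells were harvested and counted with a cell counter. IC₅₀ is the concentration giving a 50% drop in cell number versus untreated control.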

[3] = target: T1, MAP kinase p38 (Homo sapiens) (UniProt O15264+Q15759+Q16539+P53778); assay: Activation of p38 kinase in IGROV1 cells assessed as phosphorylation after 18 hrs; format: cell-based; details: IGROV-1
How it was run: (§3)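 Cells treated for 18 h at each compound's IC₈₀ concentration. Lysates analyzed by Western blot with phospho-specific antibodies to detect activated JNK and p38.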

[4] = system: IGROV-1; assay: Antiproliferative activity against human IGROV1 cells after 72 hrs; format: functional, cell-based; details: IGROV-1, 72 h; how it was run: as §2
[5] = system: IGROV-1; assay: Cell cycle arrest in IGROV1 cells assessed as accumulation at G1/S phase by FAC scan flow cytometry; format: functional, cell-based; details: Homo sapiens; how it was run: as §1
[6] = system: IGROV-1; assay: Induction of apoptosis in IGROV1 cells after 72 hrs by TUNEL assay; format: functional, Homo sapiens; set-up: concentration or dose not given beside the values
How it was run: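 Cells exposed to drug for 72 h, fixed in 4% paraformaldehyde for 60 min at room temperature, then washed and resuspended in ice-cold PBS. Apoptosis detected by TUNEL and analyzed by flow cytometry.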

[7] = system: IGROV-1; assay: Induction of DNA damage in IGROV1 cells assessed as RPA2 protein phosphorylation after 6 hrs; format: functional, cell-based; details: Homo sapiens
[8] = system: NB-4; assay: Antiproliferative activity against human NB4 cells after 72 hrs; format: functional, cell-based; details: NB-4, 72 h
How it was run: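 Leukemia cells were exposed to drug for 24 h, and growth inhibition was assessed at 72 h by cell counting. IC₅₀ is the concentration giving a 50% drop in cell number versus untreated control.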

[9] = target: c-Jun N-terminal kinase, JNK (Homo sapiens) (UniProt P45983+P53779+P45984); assay: Activation of JNK in IGROV1 cells assessed as phosphorylation after 18 hrs; format: cell-based; details: IGROV-1; how it was run: as §3
[10] = system: IGROV-1; assay: Induction of DNA damage in IGROV1 cells assessed as p53 protein phosphorylation after 6 hrs; format: functional, cell-based; details: Homo sapiens
[11] = system: IGROV-1; assay: Induction of DNA damage in IGROV1 cells assessed as H2AX histone phosphorylation after 6 hrs; format: functional, cell-based; details: Homo sapiens
[12] = target: T1, MAP kinase p38 (Homo sapiens); assay: Activation of p38 kinase in IGROV1/Pt1 cells with p53 mutation assessed as phosphorylation after 18 hrs; format: cell-based; details: IGROV-1; how it was run: as §3
[13] = Homo sapiens, IGROV-1/Pt1, 72 h

Activity [3] | Activity [9] | Activity [12] | Structure (SMILES) | Activity [1] | IC50 [2, 13] | IC50 [4] | Activity [5] | Activity [6] | Activity [7] | IC50 [8] | Activity [10] | IC50 [2] | Activity [11]
Active | Active |  | O=C(O)/C=C/c1ccc(-c2cc3c(c(C45CC6CC(CC(C6)C4)C5)c2)OCO3)cc1 | tde | 460 nM | 390 nM | Active | 50% | Active | 260 nM | Active |  | 
 |  |  | O=C(O)/C=C/c1ccc(-c2cc(CO)c(O)c(C34CC5CC(CC(C5)C3)C4)c2)cc1 |  |  | 760 nM |  | 45% | Active | 190 nM | Active | 1040 nM | 
 |  |  | COc1ccc(-c2ccc(/C=C/C(=O)O)cc2)cc1C12CC3CC(CC(C3)C1)C2 | tde | 1430 nM | 1190 nM | Active | 47% | Active | 1100 nM | Active |  | Active
 |  |  | O=C(O)/C(Br)=C\c1ccc(-c2cc3c(c(C45CC6CC(CC(C6)C4)C5)c2)OCO3)cc1 |  | 34100 nM | 36600 nM |  |  |  | 72300 nM |  |  | 
 |  |  | COc1ccc(-c2ccc(/C=C(/Br)C(=O)O)cc2)cc1C12CC3CC(CC(C3)C1)C2 |  | > 10000 nM | 30600 nM |  |  |  | 41000 nM |  |  | 
 |  | Active | O=C(O)/C=C/c1ccc(-c2ccc(O)c(C34CC5CC(CC(C5)C3)C4)c2)cc1 [ADAROTENE] |  | 400 nM |  |  | 51% | Active |  | Active |  | 
 |  |  | O=C(O)C#Cc1ccc(-c2cc3c(c(C45CC6CC(CC(C6)C4)C5)c2)OCO3)cc1 |  | 4800 nM | 3600 nM |  |  |  | 2000 nM |  |  | 
 |  |  | O=C(O)/C=C/c1ccc(-c2cc3c(c(C45CC6CC(CC(C6)C4)C5)c2)OCCO3)cc1 | tde | 480 nM | 230 nM | Active | 30% | Active | 110 nM | Active |  | 
 |  |  | CC(=O)NCc1cc(-c2ccc(/C=C/C(=O)O)cc2)cc(C23CC4CC(CC(C4)C2)C3)c1O |  | 2890 nM | 1240 nM |  |  |  | 990 nM |  |  | 
 |  |  | COc1cc(-c2ccc(/C=C/C(=O)O)cc2)cc(C23CC4CC(CC(C4)C2)C3)c1O |  |  | 520 nM |  |  |  | 270 nM |  |  | 
 |  |  | COc1cc(-c2ccc(/C=C/C(=O)O)cc2)cc(C23CC4CC(CC(C4)C2)C3)c1OC |  | 2400 nM | 710 nM |  |  |  | 1890 nM |  |  | 
 |  |  | O=C(O)/C=C/c1ccc(-c2cccc(C34CC5CC(CC(C5)C3)C4)c2)cc1 |  | 21900 nM | 18800 nM |  |  |  |  |  |  | 
 |  |  | Cl.NCc1cc(-c2ccc(/C=C/C(=O)O)cc2)cc(C23CC4CC(CC(C4)C2)C3)c1O | tde | 390 nM | 450 nM | Active | 55% | Active | 180 nM | Active |  | 
 |  |  | O=Cc1cc(-c2ccc(/C=C/C(=O)O)cc2)cc(C23CC4CC(CC(C4)C2)C3)c1O |  | 2720 nM | 1640 nM |  |  |  | 1610 nM |  |  | 
 |  |  | COc1ccc(-c2ccc(/C=C(\Br)C(=O)O)cc2)cc1C12CC3CC(CC(C3)C1)C2 |  | > 20000 nM | > 20000 nM |  |  |  | 17900 nM |  |  | 
 |  |  | COc1c(O)cc(-c2ccc(/C=C/C(=O)O)cc2)cc1C12CC3CC(CC(C3)C1)C2 | tde | 970 nM | 570 nM | Active | 20% | Active | 550 nM | Active |  | 
 |  |  | COc1ccc(-c2ccc(C#CC(=O)O)cc2)cc1C12CC3CC(CC(C3)C1)C2 |  | 4800 nM | 1700 nM |  |  |  |  |  |  | 
